TRPC4 inh: inhibitors of mouse TRPC4 channel, primary screen, Fluo4 calcium, HEK293 TRPC4beta/mu-opioid cells; DAMGO-evoked Fluo4 calcium flux; hits give low values; actives 0.39% (n = 300,000); Short transient receptor potential channel 4 (Mus musculus), Q9QUQ5; B-score at 10 µM; AID 2247, 2010;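 active means B-score over 3 SD under the library average, no early fluorescence shift, positive overall ratio signal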
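Test system – stable TRPC4beta/mu-opioid receptor HEK293 cells · Probe or stimulus – DAMGO, a submaximal dose followed by a maximal one · Dosing – one concentration per compound · Signal – Fluo4 calcium fluorescence by kinetic imaging, 5 s 1 Hz baseline · Evaluation – per-well B score of integrated baseline-normalized Fluo4 ratio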
TRPC6 act: mouse TRPC6 channel activators, primary screen, cell-based, HEK293, membrane potential dye. Short transient receptor potential channel 6 (Mus musculus), Q61143. HEK293-TRPC6 membrane potential dye fluorescence; hits give high values. B-score at 10 µM. actives 0.13% (n = 310,000);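 active means B-score of the integrated fluorescence ratio above library mean plus 3 SD, and starting fluorescence ratio within library mean plus 5 SD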;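 further: higher score means more depolarization so channel activation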
Target sequence (Q61143 whole entry, looked up): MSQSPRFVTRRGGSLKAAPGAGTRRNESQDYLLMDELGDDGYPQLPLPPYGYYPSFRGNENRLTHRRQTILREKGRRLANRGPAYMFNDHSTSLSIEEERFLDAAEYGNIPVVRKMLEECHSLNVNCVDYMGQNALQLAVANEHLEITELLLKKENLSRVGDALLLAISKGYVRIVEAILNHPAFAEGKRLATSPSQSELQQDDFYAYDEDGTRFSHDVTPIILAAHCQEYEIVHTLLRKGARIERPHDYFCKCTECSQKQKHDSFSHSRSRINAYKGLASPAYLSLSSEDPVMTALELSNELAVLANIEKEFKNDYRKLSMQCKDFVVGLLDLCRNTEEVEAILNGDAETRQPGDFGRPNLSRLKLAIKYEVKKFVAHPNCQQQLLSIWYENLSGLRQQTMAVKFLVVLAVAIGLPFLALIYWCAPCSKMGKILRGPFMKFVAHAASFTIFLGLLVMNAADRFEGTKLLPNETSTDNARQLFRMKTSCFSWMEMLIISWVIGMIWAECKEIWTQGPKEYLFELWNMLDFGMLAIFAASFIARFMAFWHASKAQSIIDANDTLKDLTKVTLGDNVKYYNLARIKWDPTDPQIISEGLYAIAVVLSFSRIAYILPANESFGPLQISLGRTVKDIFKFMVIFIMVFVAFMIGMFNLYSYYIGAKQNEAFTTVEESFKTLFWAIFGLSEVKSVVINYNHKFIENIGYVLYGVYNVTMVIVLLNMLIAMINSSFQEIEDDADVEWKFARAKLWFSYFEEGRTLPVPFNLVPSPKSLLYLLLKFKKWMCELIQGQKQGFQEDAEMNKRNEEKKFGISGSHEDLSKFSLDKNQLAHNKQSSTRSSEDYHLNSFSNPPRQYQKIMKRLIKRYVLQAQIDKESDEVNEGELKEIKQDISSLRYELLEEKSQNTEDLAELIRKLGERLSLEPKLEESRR
TRPC4 potent: positive allosteric modulators of TRPC4, primary screen, cell-based, mouse TRPC4beta, HEK293 mu-opioid, Fluo-4 calcium. Short transient receptor potential channel 4 (Mus musculus), Q9QUQ5. DAMGO EC20, Fluo-4 Ca2+ flux; hits give high values. B-score at 10 µM. actives 0.42% (n = 310,000);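 active means B-score of calcium response area above 5 SD of library B-scores, with initial fluorescence ratio within 5 SD of library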;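 further: B-score of integrated fluorescence ratio over time as area under calcium response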
TRPC6 inh: mouse TRPC6 channel inhibitors, primary screen, cell-based, HEK293, membrane potential dye. ACh-evoked depolarization; hits give low values. B-score at 10 µM. Short transient receptor potential channel 6 (Mus musculus), Q61143. actives 1.1% (n = 310,000);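 active means B-score under library mean minus 3 SD, initial fluorescence not abnormally high, positive integrated signal ratio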;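 further: B-score derived from integrated fluorescence ratio over the kinetic read; more negative B-score means stronger inhibition of depolarization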
TRPC4 act: activators of mouse TRPC4 channel, primary screen, Fluo4 calcium, HEK293 TRPC4beta/mu-opioid cells; AID 2237, 2010; B-score at 10 µM; Short transient receptor potential channel 4 (Mus musculus), Q9QUQ5; Fluo4 calcium fluorescence; hits give high values; actives 0.49% (n = 310,000);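 active means B-score above 5 SD of library B-scores, and initial fluorescence ratio not above library mean plus 5 SD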;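 further: positive B-score marks a calcium rise read as TRPC4 activation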
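System – HEK293 cells stably co-expressing mouse TRPC4beta and mu-opioid receptor · Signal – Fluo4 calcium-sensitive dye fluorescence, kinetic, 1 Hz baseline · Benchmarks – buffer (low) and maximal DAMGO (high) · Read-out – B score of integrated fluorescence ratio per well · Incubation – dye loading 45 min room temperature, 110 s kinetic read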
TRPC4 spec 2: second selectivity test of TRPC6 inhibitors: effect on mouse TRPC4. inhibition, % at 10 µM. actives 42% (n = 920). HEK293 TRPC4/MOR, membrane potential dye fluorescence; channel activated by saturating DAMGO dose. shares compounds with TRPC6 inh;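 active means compounds whose fluorescence signal differed from control wells by over 3 SD, either direction, in both duplicate plates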
TRPC4 spec: mouse TRPC4 modulation by TRPC6 hits, confirmation, selectivity assay for TRPC6 inhibitor project, cell-based, HEK293 TRPC4/mu-opioid, membrane potential dye. membrane potential fluorescence. shares compounds with TRPC6 inh. actives 61% (n = 920). activity change, negative = inhibition, % at 10 µM;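 active means rise or fall in signal beyond 3 SD of buffer-only wells in both replicate plates, either sign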;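 further: integrated kinetic ratio of fluorescence range over baseline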
HEK293 MPD ctr 2-1: nonspecific membrane potential effects, parental HEK293, confirmation, counter-screen for TRPC6 inhibitor project, cell-based, second counter screen | parental HEK293 membrane potential dye fluorescence; maximal acetylcholine challenge after compound addition | shares compounds with TRPC6 inh | signal change vs control, % at 10 µM | actives 31% (n = 920);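 active means membrane potential signal moving either way by over 3 SD of the maximum-effect control, in both duplicate plates, meaning non-specific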
HEK293 MPD ctr-1: membrane potential modulation in parental HEK293, confirmation, counter-screen for TRPC6 inhibitor project, cell-based; shares compounds with TRPC6 inh; parental HEK293 membrane potential dye fluorescence; membrane potential signal change, % at 10 µM; actives 60% (n = 920); AID 2780, 2010;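 active means membrane potential signal shifting up or down by more than 3 SD of buffer-only wells, on both duplicate plates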
HEK293 MPD ctr-2: parental HEK293 membrane potential modulation, confirmation, counter-screen for TRPC6 modulator project, cell-based; membrane potential dye fluorescence; actives 51% (n = 2,400); membrane potential signal change, % at 10 µM; shares compounds with TRPC6 inh;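 active means membrane potential signal moves up or down beyond 5 SD from buffer-only wells, on both duplicate plates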
HEK293 MPD ctr 2-2: second counter-screen for TRPC6 modulators: effect in parental HEK293 cells. shares compounds with TRPC6 inh. membrane potential dye fluorescence; after compound, maximal acetylcholine stimulation. inhibition, % at 10 µM. actives 14% (n = 2,400). AID 488926;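 active means membrane potential signal drops by more than 5 SD from the mean control signal, in both duplicate plates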;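 further: plate controls were acetylcholine ECmax control wells for no effect and buffer only wells for full effect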
TRPC4/MOR mod: TRPC4 modulation by TRPC6 hit compounds, confirmation, selectivity assay for TRPC6 modulator project, cell-based, HEK293 TRPC4/mu-opioid, membrane potential dye, mouse | shares compounds with TRPC6 inh | membrane potential fluorescence | percent change from control (negative = decrease, positive = increase), % at 10 µM | actives 69% (n = 2,400) | AID 488927, 2010;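 active means membrane potential signal moved up or down beyond 5 SD of buffer control wells, in both duplicate plates, actives on both sides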;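 further: plate controls were assay buffer wells for no effect and DAMGO maximal-effect wells for full effect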
TRPC4 ctr inh 2: second selectivity test of TRPC6 modulators against mouse TRPC4; shares compounds with TRPC6 inh; HEK293 TRPC4/mu-opioid, membrane potential dye fluorescence; stimulated with maximal-effect DAMGO; inhibition, % at 10 µM; actives 55% (n = 2,400);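 active means drop in membrane potential signal beyond 5 SD of the control wells in both duplicate plates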;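 further: TRPC4 counter screen for TRPC6 hits run under conditions tuned for TRPC6 not TRPC4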
TRPC6 block conf: mouse TRPC6 channel inhibitors, confirmation, HEK293 cells, membrane potential dye, duplicate. actives 43% (n = 3,300). shares compounds with TRPC6 inh. inhibition, % at 10 µM. ACh-evoked depolarization;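 active means fluorescence ratio falls more than 5 SD below the full-stimulation control mean, in both duplicate runs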;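 further: integrated fluorescence ratio of peak minus minimum over baseline after agonist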
TRPC6 act conf: mouse TRPC6 channel activators, confirmation, HEK293 cells, membrane potential dye, duplicate; shares compounds with TRPC6 inh; HEK293-TRPC6 membrane potential dye fluorescence, FDSS; activation, % at 10 µM; actives 11% (n = 2,800);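 active means ratio signal rise beyond 5 SD above unstimulated control wells' mean, seen in both duplicate runs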;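 further: plate controls were buffer EC0 wells for no effect and acetylcholine ECmax response for full effect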
* = called active by the depositor; i = inactive; . = no result given. Only some compounds are listed: those with a hit (about 2.3% of all), similar ones and a draw of the others.

SMILES	TRPC4 inh	TRPC6 act	TRPC4 potent	TRPC6 inh	TRPC4 act	TRPC6 block conf	TRPC6 act conf	others
Cc1cc(NC(=O)CSCC(=O)OC(C)C(=O)N(C)Cc2ccccc2)no1 (stereo not given)	i	i	i	i	i	.	.
CCCSc1nnc(NC(=O)c2sc3nc(-c4cccs4)ccc3c2N)s1	i	i	i	i	i	.	.
Cc1cc(N2CCN(C(=O)c3ccco3)CC2)c2ccccc2n1	i	i	i	-6.4*	i	i	i	HEK293 MPD ctr-2=-168%*;HEK293 MPD ctr 2-2=i;TRPC4/MOR mod=-29%*;TRPC4 ctr inh 2=28%*
Nc1c(C(=O)c2ccc(Cl)cc2)sc2nsc(SCCN3CCOCC3)c12	i	i	i	i	i	.	.
CC(C)CN1CCC(=O)N([C@H](CSc2ccc(Br)cc2)Cc2ccccc2)CC1	i	i	i	i	i	.	.
O=[N+]([O-])c1ccc2nc(-c3ccncc3)[nH]c2c1	i	i	i	-6.4*	i	i	i	HEK293 MPD ctr-2=-304%*;HEK293 MPD ctr 2-2=60%*;TRPC4/MOR mod=-52%*;TRPC4 ctr inh 2=36%*
O=C(CCS(=O)(=O)c1ccc(Br)cc1)Nc1ccc(Br)cc1F	i	i	i	i	i	.	.
CC1CCN(CCCCOc2ccccc2-c2ccccc2)CC1	i	i	i	i	i	.	.
Cc1ccc(NC(=O)COc2ccccc2CNC(C)(C)CC(C)(C)C)cc1	i	14*	i	i	i	i	176%*	HEK293 MPD ctr-2=296%*;HEK293 MPD ctr 2-2=i;TRPC4/MOR mod=71%*;TRPC4 ctr inh 2=i
CN(C)CCCNc1oc(-c2cccc(Cl)c2)nc1C#N	i	i	i	-6.8*	i	i	i	TRPC4 spec 2=i;TRPC4 spec=i;HEK293 MPD ctr 2-1=i;HEK293 MPD ctr-1=i

Screening results: PubChem BioAssay, Johns Hopkins Ion Channel Center
